# sdo1 growth: restores growth of sdo1-depleted yeast; S. cerevisiae sdo1-depleted JHY4D growth rescue, OD600 30 h; stronger effect = higher value; pdr5 snq2 efflux-pump mutant strain; 140,000 compounds, 0.21% hits; z-score at 10 µM;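 active = z-score above 3 at both the 24 hr and the 30 hr optical density reads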;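 note: z-score against mean and SD of all compound wells on the same plate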
# zVAD death inh: blocks zVAD induced death of L929 cells. L929 zVAD necroptosis rescue, ATP luminescence, 24 h; with zVAD 60 µM. viability rescue, % at 10 µM. 220,000 compounds, 0.38% hits;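 active = activation, scaled between plate controls, above about 75%, limit read from the data; inactive = activation under that limit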;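 note: 0% = zVAD with DMSO and 100% = DMSO alone without zVAD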
# Rad51 HR inh: Rad51 (human) homologous recombination inhibition | Q06609 | hRad51 DNA strand exchange, fluorescence dequenching | inhibition, % at 10 µM | 200,000 compounds, 0.085% hits;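 active = inhibition above 40% at the single screening dose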;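 note: 0% = DMSO control wells and 100% = blanks with heterologous ssDNA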
# Target sequence (Q06609 whole entry, looked up): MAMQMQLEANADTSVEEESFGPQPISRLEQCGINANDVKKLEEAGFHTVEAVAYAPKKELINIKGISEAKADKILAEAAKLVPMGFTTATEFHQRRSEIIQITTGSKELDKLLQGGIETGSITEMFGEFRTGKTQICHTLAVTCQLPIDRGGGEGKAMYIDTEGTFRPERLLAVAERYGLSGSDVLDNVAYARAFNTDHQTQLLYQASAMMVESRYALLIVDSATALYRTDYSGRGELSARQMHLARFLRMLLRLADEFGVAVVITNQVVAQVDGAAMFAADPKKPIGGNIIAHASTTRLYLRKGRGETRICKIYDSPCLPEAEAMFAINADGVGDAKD
#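 material = hRad51 filaments on single-stranded DNA | reagent = Donor/quencher-labelled 47-bp dsDNA substrate | compound = 10 µM final, single point | schedule = strand-exchange reaction 15 min at room temperature | measured by = fluorescein emission 520 nm, excitation 485 nm | read-out basis = % inhibition versus plate control and blank means | benchmarks = plate controls and plate blanks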
# TNF necrop inh: inhibitors of TNF-alpha induced necroptosis in Jurkat FADD-/- cells; AID 463075; activation (protection from cell death), % at 10 µM; Jurkat FADD-/- TNF necroptosis rescue, ATP luminescence, 24 h; 0 = TNF only, 100 = no-TNF cells; 220,000 compounds, 0.068% hits;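 active = activation, meaning protection from cell death, of at least 50% relative to plate controls; inactive = activation below 50%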;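 note: necroptosis triggered by 40 ng/mL TNF-alpha added together with compound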
# An asterisk follows results filed as active; . = not tested or not shown. The list is not random: actives were taken first. Their share in the collection is about 0.64%.
SMILES,sdo1 growth,zVAD death inh,Rad51 HR inh,TNF necrop inh
O=S(=O)(c1cccc2cccnc12)N1CCN(c2ccc(F)cc2)CC1,.,4,3,56*
Cc1ccccc1CSc1nnc([C@@H]2CCCN2)o1,.,1,9,0
C=C1C(=O)O[C@@H]2C[C@@H](C)[C@@H]3C=CC(=O)[C@@]3(C)[C@@H](OC(C)=O)[C@H]12,.,130*,-10,33
O=c1c(Cc2ccccc2)c(O)ccn1Cc1ccco1,.,0,27,1
CCCCNC(=S)N/N=C/c1ccc(OCC(=O)Nc2c(C)cc(C)cc2C)c(OC)c1,-0.06,1,-13,2
O=C1NC(Cc2c[nH]c3ccccc23)C(=O)N1CCOc1ccc(F)cc1 (stereo not drawn),0.96,7,0,65*
COc1ccccc1CNC(=O)Cn1nnc(-c2ccncc2)n1,0.11,86*,-4,1
Cc1sc2nc(CN3CCOCC3)[nH]c(=S)c2c1C,.,-1,1,-1
Cc1cc([N+](=O)[O-])nn1CCC(=O)Nc1nccs1,.,4,6,1
COc1ccc(C(=O)Nc2ccc(-c3ccc(C)o3)cc2)cc1S(=O)(=O)N1CCOCC1,-0.21,84*,-9,-11
CCN(C(=O)CSc1nnc(-c2ccncc2)n1-c1ccccc1)C1CCS(=O)(=O)C1 (stereo not drawn),.,4,-21,2
NC(=O)CC[C@H](NC(=O)OCc1ccccc1)C(=O)OCc1ccc(Cl)cc1,1.4,0,7,2
O=C(C1COc2ccccc2O1)N1CCc2ccccc21 (stereo not drawn),-0.41,2,-5,89*
Cc1nn(-c2ccccc2)c(C)c1NC(=O)Cc1cccs1,0.7,.,-2,-1
NC(=O)c1cc2cc(Cl)ccc2oc1=Nc1cccc(C(F)(F)F)c1,0.2,.,.,0
COc1ccc(-n2cnc3cc(NS(=O)(=O)c4ccccc4)ccc32)cc1,0.71,-1,-1,53*
CC(C)(C)C(=O)NC(=S)NNC(=O)c1ccc(-c2ccccc2)cc1,.,27,-43,-12
CC(C)c1ccc(Nc2nc(NCc3ccco3)nc(N3CCOCC3)n2)cc1,0.15,87*,12,2
COc1ccc(CNC(=O)C/C(C)=N/NC(=O)C(c2ccccc2)c2ccccc2)cc1,0.28,91*,1,25
O=C(CN(Cc1ccco1)C(=O)CCC(=O)Nc1nccs1)NCc1ccccc1,0.14,0,125*,1
COc1cccc(NC(=O)c2oc3ccccc3c2NC(C)=O)c1,-0.15,0,112*,0
O=C(Nc1ccc2c(c1)OCCO2)c1cccc(S(=O)(=O)N2CCOCC2)c1,-0.47,1,0,-5
COCCn1c(=NC(=O)CSC(C)=O)sc2cc(F)ccc21,0.67,1,83*,0
COC(=O)c1ccccc1NC(=O)NCC1CCCO1 (stereo not drawn),1.2,0,2,0
COc1ccc(C2C(=O)c3ccccc3C2=O)c(OC)c1,-0.58,2,100*,-1
SMILES,sdo1 growth,zVAD death inh,Rad51 HR inh,TNF necrop inh
CC(C)(C)c1ccc(C(=O)NCC(=O)OCc2ccc([N+](=O)[O-])cc2)cc1,-0.26,1,0,1
O=C(NC1CCCC1)C1CCC(=O)N1C1CCCCC1 (stereo not drawn),.,10,45*,0
Cc1ccc2oc(=O)c3cc(C(=O)N4CCN(C)CC4)sc3c2c1,.,1,-12,4
COc1ccc(CNC(=O)C/C(C)=N/NC(=O)Cc2ccc(OC)cc2)cc1,0.98,1,3,1
O=C(CSc1nc2c(sc3ccccc32)c(=O)n1CCCN1CCCC1)NCc1ccccc1,.,-1,7,-1
COCC(C)n1c(SCc2ccc(OC)c(F)c2)nc2ccccc2c1=O (stereo not drawn),.,0,-4,-1
Cc1nnsc1C(=O)NNc1c(Cl)cccc1Cl,.,-1,5,84*
COc1ccccc1-n1cnnc1SCC(=O)Nc1cc(C(C)(C)C)nn1-c1ccccc1,-0.08,105*,-2,7
COC(C(=O)Nc1ccc(Br)cc1F)c1ccccc1 (stereo not drawn),.,1,-7,91*
CCN(CC)CC(=O)Nc1ccc2c(c1)Nc1ccccc1CC2,0.35,84*,-3,-2
C/C(=N\NC(=O)C1(C)NC(C)(C)Cc2ccccc21)c1ccccc1 (stereo not drawn),.,-2,-9,0
Cc1cc(NC(=O)C2COc3ccccc3O2)no1 (stereo not drawn),0.46,48,5,90*
CN(CCNC(=O)c1ccc(N2CCCC2=O)cc1)CCc1ccccc1,0.69,1,-7,0
Cc1ccc(C)c(NC(=O)c2cnn3ccccc23)c1,0.76,85*,-4,-1
CCn1ncc(C2=NOC(C(=O)Nc3cnn(C45CC6CC(CC(C6)C4)C5)c3)C2)c1C (stereo not drawn),0.5,87*,-1,-5
O=C(O)c1ccccc1C(=O)Nc1ccccc1,0.12,-1,-1,-1
COC(C(=O)Nc1cccc(F)c1)c1ccccc1 (stereo not drawn),0.14,23,10,79*
Cc1cc2nc3c(nc2cc1C)C1(C(=O)O)CCC3(C)C1(C)C (stereo not drawn),0.09,0,40*,-1
COc1ccc(C)cc1NC(=O)C1CCCN(S(=O)(=O)c2cnc[nH]2)C1 (stereo not drawn),1.2,1,1,1
Cc1cc(N/N=C/c2cccc(Br)c2)nc2ccccc12,-0.6,2,-4,2
O=C1c2ccsc2SCCN1Cc1ccccc1,.,1,.,70*
Cc1nnc(SCC(=O)c2ccc(Cl)cc2)s1,.,1,41*,21
COC(C(=O)Nc1ccc(F)c(F)c1)c1ccccc1 (stereo not drawn),.,13,-2,99*
CCOc1ccc(N2C(=O)C3ON(C)C(c4ccc([N+](=O)[O-])cc4)C3C2=O)cc1 (stereo not drawn),.,0,11,5
COc1cc(C)c2c(c1C=O)Oc1c(c(C)c(O)c3c1C(O)OC3=O)OC2=O (stereo not drawn),.,0,47*,0
SMILES,sdo1 growth,zVAD death inh,Rad51 HR inh,TNF necrop inh
O=C(Nc1ccccc1)C1=C(c2ccccc2)S(=O)(=O)CCS1(=O)=O,.,70,42*,-15
Nc1nccc(-c2ccc(-n3cccc3)cc2)n1,.,-1,-5,-4
O=C(Nc1ccc2c(c1)OCCO2)c1cccc(S(=O)(=O)N2CCCCC2)c1,-0.78,1,122*,-1
CC(=O)N(CC1CCCO1)c1nnc(-c2cnccn2)s1 (stereo not drawn),0.02,0,4,76*
O=c1c2c3c(sc2ncn1Cc1ccc(F)cc1)CCC3,-0.11,1,-1,93*
O=c1[nH]c2ccccc2nc1/C=C/c1ccc(F)cc1,.,67,.,-4
c1ccc(-n2nnc(-c3cccnc3)n2)cc1,.,2,5,0
Cc1ccc(C(=O)NC(C#N)=C(Cl)Cl)cc1,.,62,-2,74*
O=S(=O)(NC1CC1)c1ccc(S(=O)(=O)N2CCCC3(CCCCC3)C2)cc1,-0.15,0,-7,0
O=C(N/N=C\c1ccc(Cl)cc1Cl)c1sccc1-n1cccc1,-0.81,89*,3,-3
O=C(CN1C(=O)C2CC=CCC2C1=O)Nc1nccs1 (stereo not drawn),0.86,.,52*,.
Cc1cnc(-c2nnc(N(C)C(=O)c3cccnc3)s2)cn1,-0.06,0,-6,0

# Compound activity (PubChem)
